Results collected from several papers.
Protocols differ between the studies behind these lines.
EIF2AK4 S808G C-terminal kinase domain: eIF-2-alpha kinase GCN2, C-terminal kinase domain (EIF2AK4, Homo sapiens, UniProt Q9P2K8, S808G)
EIF2AK4 S808G: eIF-2-alpha kinase GCN2 (EIF2AK4, Homo sapiens, UniProt Q9P2K8, S808G)

CCCOc1ccc([C@@H]2[C@@H](C(=O)O)[C@H](c3ccc4c(c3)OCO4)CN2CC(=O)Nc2c(CC)cccc2CC)cc1 — remaining binding (EIF2AK4 S808G C-terminal kinase domain; cell-free assay; competition with immobilised ligand; 1 µM): 100%
F[C@@H]1CCN(c2nccc(-c3cnn4ncccc34)n2)C1 — remaining binding (EIF2AK4 S808G; binding; 1 µM): 63%
O=C(Nc1c[nH]nc1C(=O)NC1CCNCC1)c1cc(F)cc(F)c1 — remaining binding (EIF2AK4 S808G C-terminal kinase domain; binding; competition with immobilised ligand; 1 µM): 100%
Cc1cnc(Nc2ccc(C(=O)N3CCC(N4CCCC4)CC3)cc2)nc1-c1cc2ccccc2s1 — remaining binding (EIF2AK4 S808G C-terminal kinase domain; binding; competition with immobilised ligand; 1 µM): 0%
O=C(NS(=O)(=O)c1ccc(NCC2CCOCC2)c([N+](=O)[O-])c1)c1ccc(N2CCN(Cc3ccc(C(F)(F)F)cc3-c3ccc(Cl)cc3)CC2)cc1Oc1cnc2[nH]ccc2c1 — remaining binding (EIF2AK4 S808G C-terminal kinase domain; cell-free assay; competition with immobilised ligand; 1 µM): 85%
CN(C)c1nccc(-c2cnc3ncccn23)n1 — remaining binding (EIF2AK4 S808G; binding; 1 µM): 99%
C[C@@H](c1ccc(-n2cnc3c(N)ncnc32)cc1)N1CCc2nn(C)c(Cc3ccccc3)c2C1=O — remaining binding (EIF2AK4 S808G C-terminal kinase domain; binding; competition with immobilised ligand; 0.1 µM): 98%
O=C(c1ccc(Nc2nccc(-c3cc4ccccc4s3)n2)cc1)N1CCC(N2CCCC2)CC1 — remaining binding (EIF2AK4 S808G C-terminal kinase domain; binding; competition with immobilised ligand; 1 µM): 5.2%
C[C@@H](c1cccc(C#N)c1)n1cc(Cl)cc(C(N)=O)c1=N — remaining binding (EIF2AK4 S808G C-terminal kinase domain; cell-free assay; competition with immobilised ligand; 1 µM): 50%
C[C@H]1CCN(c2nccc(-c3cnn4ncccc34)n2)C1 — remaining binding (EIF2AK4 S808G; binding; 1 µM): 100%
COc1cnc(Nc2cccc(S(N)(=O)=O)c2)nc1N1CCN(c2ccccc2)C(=O)C1 — remaining binding (EIF2AK4 S808G C-terminal kinase domain; binding; competition with immobilised ligand; 1 µM): 90%
O=C(c1ccc(Nc2ncc(Cl)c(-c3ccc(Cl)s3)n2)cc1)N1CCC(N2CCCC2)CC1 — remaining binding (EIF2AK4 S808G C-terminal kinase domain; binding; competition with immobilised ligand; 1 µM): 0.25%
O=C(NCc1ncc(C(F)(F)F)cc1Cl)c1ccc2c(c1)C1(CCS(=O)(=O)CC1)[C@@H](C1CC1)N2S(=O)(=O)c1ccc(F)cc1 — remaining binding (EIF2AK4 S808G C-terminal kinase domain; cell-free assay; competition with immobilised ligand; 1 µM): 100%
CNC(=O)[C@@H]1CC[C@@H](n2c(-c3ccc4cnccc4c3)nc3ccc(C(=O)NCc4cccc(C(N)=O)c4)cc32)C1 — remaining binding (EIF2AK4 S808G C-terminal kinase domain; binding; competition with immobilised ligand; 1 µM): 82%
CN(c1nccc(-c2cnn3ncccc23)n1)C1CC1 — remaining binding (EIF2AK4 S808G; binding; 1 µM): 69%
O=C(NCCCC1CCCCC1)c1ccc(CNC(=O)c2cnn(-c3ccccc3)c2C(F)(F)F)cc1 — remaining binding (EIF2AK4 S808G C-terminal kinase domain; cell-free assay; competition with immobilised ligand; 0.1 µM): 100%
CN1CCN(c2ccc(Nc3nccc(-c4ccccc4)n3)cc2C(F)(F)F)CC1 — remaining binding (EIF2AK4 S808G; binding; 10 µM): 0.2%
CN(C)c1ncc(F)c(-c2cnn3ncccc23)n1 — remaining binding (EIF2AK4 S808G; binding; 1 µM): 100%
FC(F)(F)Oc1cccc(-c2cnc3ccc(-c4ccncc4)nn23)c1 — remaining binding (EIF2AK4 S808G; binding; competition with immobilised ligand; 5 µM): 35%
N[C@H]1CCN(c2nccc(-c3cnn4ncccc34)n2)C1 — remaining binding (EIF2AK4 S808G; binding; 1 µM): 100%
C=CC(=O)N1CCC(C(=O)NCC(=O)N2CCN(c3nc(-c4cnc(N)nc4C(F)F)nc(N4CCOCC4)n3)CC2)CC1 — remaining binding (EIF2AK4 S808G C-terminal kinase domain; binding; competition with immobilised ligand; 1 µM): 100%
Cc1cnn2ncc(-c3ccnc(N(C)C)n3)c2c1 — remaining binding (EIF2AK4 S808G; binding; 1 µM): 96%
O=C(NC[C@@H]1[C@H]2CN(C(=O)OCc3cc(C(F)(F)F)cc(C(F)(F)F)c3)C[C@@H]12)c1ccc2[nH]nnc2c1 — remaining binding (EIF2AK4 S808G C-terminal kinase domain; cell-free assay; competition with immobilised ligand; 1 µM): 84%
